Screening data deposited in PubChem by Johns Hopkins Ion Channel Center.
Most compounds without a hit are left out; they make up all but 3.7% or so of the library.
Kir21 inh: blocks the mouse Kir2.1 inward-rectifier potassium channel; P35561; HEK293-Kir2.1, FluxOR thallium flux fluorescence; active compounds read low; B-score at 10 µM; 0.85% of 310,000 active;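 active means fluorescence ratio B-score at or below minus 3 SD of library scores, with starting-brightness B-score within 2 SD, cut at about -4.2 in these data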;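 further: channel flux triggered by added potassium and thallium sulfate stimulus; B-score of peak minus minimum fluorescence over baseline after thallium stimulus; more negative B-score means stronger Kir2.1 block with less thallium influx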
KCNQ1 inh: inhibitors of human KCNQ1 potassium channel; P51787; B-score at 10 µM; 1.3% of 310,000 active; CHO-K1 KCNQ1, FluxOR thallium flux fluorescence; active compounds read high;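 active means compounds whose thallium flux B-score, printed positive for inhibition, exceeds three library SD while starting fluorescence stays within three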;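 further: channel opened by potassium depolarization with thallium stimulus after 20 min compound exposure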
KCNK3 inh: human KCNK3 channel inhibition, primary screen; O14649; CHO-KCNK3 thallium flux, FluxOR fluorescence; active compounds read low; B-score at 10 µM; 0.84% of 340,000 active; AID 602410;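 active means B-score under library mean minus 4 SD, starting fluorescence ratio at most library mean plus 5 SD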;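 further: more negative B-score means stronger inhibition of thallium flux through KCNK3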
hERG protect: compounds protecting human hERG from proarrhythmic drug block; 0.51% of 310,000 active; CHO-hERG, FluxOR thallium flux, dofetilide IC70 present; activation (rescue from dofetilide block), less the hit threshold, % at 10 µM; Q12809; AID 1511;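 active means activation above the mean of controls blocked by dofetilide plus 5 SD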;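 further: thallium influx through hERG after potassium depolarization seen as dye fluorescence rise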
KCNQ1 act: potentiators or activators of human KCNQ1 potassium channel | P51787 | CHO-K1 KCNQ1, thallium flux FluxOR fluorescence; active compounds read high | B-score at 10 µM | 0.35% of 310,000 active;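 active means fluorescence ratio B-score, a plate-corrected score, at least three library SD, with initial intensity B-score within 5 SD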
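Assay system: stable KCNQ1 CHO-K1 line; medium: assay buffer, equal DMSO in all wells; timing: 90 min dye loading and 20 min compound exposure, both at room temperature; technique: kinetic FluxOR thallium fluorescence, 10-s 1-Hz baseline, 110-s post-stimulus read; read-out basis: B score of baseline-normalized fluorescence ratio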
KCNK9 block: blocks the human KCNK9 two-pore domain potassium channel; Q9NPC2; HEK293 KCNK9, FluxOR thallium flux fluorescence; active compounds read low; B-score at 10 µM; 1.2% of 310,000 active;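 active means ratio B-score over 3 SD below the library mean, with starting fluorescence within 5 SD of its mean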;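 further: negative B-score means less thallium flux so channel inhibition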
* hit, by the source's call; i = inactive; . = not tested or not shown.

SMILES	Kir21 inh	KCNQ1 inh	KCNK3 inh	hERG protect	KCNQ1 act	KCNK9 block
COc1ccc(C(c2c(NC(=O)c3ccco3)sc(C)c2C)N2CCOCC2)cc1 (centres undefined)	.	.	-11*	.	.	.
O=C(NCCC1=CCCCC1)C1CCN(C(=O)c2ccc(Br)cc2)CC1	0.57	i	i	-12	i	i
COc1cccc(N2CCN(C(=O)CN3C(=O)NC(C)(c4ccc5ccccc5c4)C3=O)CC2)c1 (centres undefined)	-0.27	i	i	-9	i	i
Cc1ccc(C(C)C)c(OCCCN2CCc3ccccc3C2)c1	-9*	i	i	-8	i	i
COc1cc(-c2nc(C(=O)NC3CCN(Cc4ccccc4)CC3)cc3c2[nH]c2ccccc23)cc(OC)c1OC	-1.3	6*	i	-29	i	i
CC(C)=CCC/C(C)=C/COc1c2occc2cc2ccc(=O)oc12	.	.	-9.8*	.	.	.
CCN(C1CCCCC1)S(=O)(=O)c1ccc(OC)c(C)c1	-5.4*	i	i	-7	i	i
COc1ccc(CC(=O)NCC2CCCN(Cc3ccc(SC)cc3)C2)cc1 (centres undefined)	-0.63	i	i	-3	i	i
C=CCNc1nc2ccccc2nc1NS(=O)(=O)c1ccc(F)cc1	0	i	i	-9	i	i
c1csc(COc2ccccc2CNC2CCCCC2)c1	-4.2*	i	i	-6	i	i
Cc1cccc(NC(=S)NNC(=O)c2cc3c(s2)CCC(C)C3)c1C (centres undefined)	1.3	i	i	-12	11*	i
CC1(C)[C@@H](O)CC[C@]2(C)C3C(O)C=C4[C@H]5C[C@@](C)(C(=O)O)CC[C@]5(C)CC[C@]4(C)[C@]3(C)CC[C@@H]12 (some centres undefined)	2.5	i	.	-9	13*	i
Cc1cccc(N=Cc2cc(Br)cc(Cl)c2O)c1	-0.97	i	i	4	i	i
C=CCc1cc(C(=O)N2CCCCC2)ccc1O	0.49	i	i	-13	i	i
O=C(c1nc2ccc(Cl)cn2c1CNCCc1cnccn1)N1CCCCCCC1	-2.1	i	i	-13	i	i
O=C(NCc1ccc(Cl)cc1)c1cccc2c1C(=O)N(CC1CCCO1)C2 (centres undefined)	1.5	i	i	-11	i	i
CC(C)Oc1ccccc1OCCN(C)C	-1.9	i	i	-3	i	i
CCC(=O)c1ccc(OCC(=O)OCC(=O)Nc2cccc(S(=O)(=O)N3CCCC3)c2)cc1	.	.	i	.	.	.
COCCNc1nc(-c2cc(C(=O)Nc3ccccc3)on2)cc(C(C)C)n1	-0.02	i	.	-1	i	i
Cc1ccc(CNc2ncc(-c3ccc4c(c3)OCO4)n2C)cc1	-10*	i	i	-28	i	i
Cc1c(C(=O)NCCN2CCOCC2)oc2ccccc12	-1.4	i	i	48*	i	i
Cn1c(SCc2ccccn2)nnc1-c1ccccc1	-0.05	i	i	-1	i	i
CC(=O)Oc1ccc(C23CC4CC(CC(C4)C2)C3)cc1C(=O)O	-0.59	i	.	0	i	i
COc1ccc(CCC(=O)NCCOc2ccc(C)cc2)cc1	-0.63	i	i	-3	11*	i
COc1ccc(N=Cc2nc(-c3ccccc3)oc2OC(=O)c2ccccc2)cc1	0.06	i	i	-2	i	i
CCc1ccc(Nc2nnc(SCC(=O)c3c(N)n(C4CC4)c(=O)[nH]c3=O)s2)cc1	.	.	i	.	.	.
O=C(NC(=S)Nc1nc(-c2ccccc2)cs1)c1cccs1	-0.09	i	i	17*	17*	i
CN(C(=O)COC(=O)c1ccc(Br)c(S(=O)(=O)N2CCOCC2)c1)C1CCCCC1	.	.	i	.	.	.
O=C(Nc1cccnc1)c1ccc(COc2ccccc2Br)o1	1.1	i	i	22*	i	i
CCOc1cc(/C=N/O)cc(Br)c1OCC(=O)NCc1ccccc1	-1.2	i	i	-3	i	i
